The source of these data is ChEMBL document CHEMBL3804820, “2-hydroxyisoquinoline-1,3(2H,4H)-diones (HIDs) as human immunodeficiency virus type 1 integrase inhibitors: Influence of the alkylcarboxamide substitution of position 4” (Eur J Med Chem, 2016).

A word on the inhibition: it is the relative decrease from the control value, in per cent. One may read the Papp as a coefficient for how fast a substance crosses the barrier. The term IC50 denotes the concentration at which inhibition is half-maximal. The term CC50 denotes the concentration that lowers cell viability or growth by half. A word on the EC50: it is the concentration that produces a half-maximal response.

The source made the active and inactive calls. No cut-off for these calls is given here.

The subject of series [1] is Human immunodeficiency virus 1. The series is described as follows: Selectivity ratio of EC50 for raltegravir resistant HIV1 harboring integrase G140S/Q148H double mutant infected in human MT4 cells to EC50 for wild type HIV1 3B infected in human MT4 cells. Type of series: functional. In a few lines: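 MT-4 cells were infected with 100–300 CCID₅₀ of virus stock (titrated in MT-4 cells) in the presence of 5-fold serial drug dilutions. EC₅₀ is the concentration giving 50% protection against virus-induced cytopathic effect, read by MTT reduction (MT-4/MTT assay). The value is the fold-change in EC₅₀ for each mutant strain relative to the wild-type HIV-1 strain.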

The target of a further series is CYP2C19 (Homo sapiens, UniProt P33261). The series is described as follows: Inhibition of human recombinant CYP2C19 using CEC as substrate at 10 uM incubated for 50 mins by fluorimetry relative to control. Type of series: ADME. As to conditions: recombinant CYP2C19, probe CEC. In a few lines: (§1)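 Recombinant CYP isoforms, each with its fluorogenic substrate: CYP1A2 and CYP2C19 with CEC, CYP2C9 and CYP2D6 with MFC, CYP3A4 with BFC. Read as percentage inhibition of control, standard contract assays.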

Series [2] can be described thus: Cytotoxicity against human HepG2 cells assessed as reduction in mitochondrial membrane potential at 1 uM after 72 hrs by fluorescent image analysis relative to untreated control. Type of series: cell-based. As to conditions: read-out: INH. The essentials: (§2)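 Contract in vitro cytotoxicity panel covering cell number, intracellular free calcium, nuclear size, membrane permeability and mitochondrial membrane potential. Compounds tested at 1.0, 30.0 and 100.0 µM; values are percentage change versus untreated control, and IC50 where derived.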

The next series concerns MDCK-II. The series is described as follows: Inhibition of human P-gp expressed in MDCK2-MDR1 cells assessed as reduction in calcien-AM efflux at 30 uM incubated for 20 mins by fluorimetry relative to control. Type of series: cell-based. In a few lines:
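P-gp efflux inhibition in MDR1-MDCKII cells with calcein AM substrate, tested up to 100.0 µM. Read as percentage inhibition of control.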

Series [3] can be described thus: Cytotoxicity against human HepG2 cells assessed as reduction in cell number at 100 uM after 72 hrs by fluorescent image analysis relative to untreated control. Type of series: cell-based. As to conditions: read-out: INH. The essentials:
as §2

The nature of series [4]: Plasma protein binding in human at 10 uM incubated for 4 hrs by equilibrium dialysis method. Type of series: ADME, cell-free. The following applies: read-out: PPB. In a few lines: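 Human plasma protein binding, given as percent bound and percent recovery, in a standard contract assay.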
(In general: In equilibrium dialysis free small molecules cross a membrane that holds back macromolecules.)

The test system of series [5] is HepG2. Briefly: Cytotoxicity against human HepG2 cells assessed as increase in intracellular free calcium level at 1 uM after 72 hrs by fluorescent image analysis relative to untreated control. Type of series: cell-based. The following applies: hepg2, 72 h. In a few lines: as §2
Series [6] in a line: Apparent permeability coefficient in human Caco2 cells at pH 6.5/7.4 at 10 uM. Type of series: ADME, cell-based. As to conditions: Caco-2, pH 6.5. The essentials: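 A-to-B permeability measured in Caco-2 monolayers at pH 6.5/7.4, reported as Papp. Standard contract assay.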
In general terms: Caco-2 cells form a polarised layer with tight junctions and transporters.

Series [7] deals with Human immunodeficiency virus 1. Briefly: Antiviral activity against HIV1 3B infected in human MT4 cells at 50 to 100 times antiviral EC50 added 1 to 25 hrs post infection assessed as time required for loss of inhibition of viral replication measured at 30 hrs post infection by p24 ELISA method. Type of series: functional. In general terms: In an ELISA, binding on a coated surface is turned into a signal by an enzyme label.

Series [8] is described as follows: Inhibition of recombinant HIV1 reverse transcriptase RNase H activity using calf thymus ssDNA-[3H]-RNA as template/primer incubated for 10 mins. More on the design: species or system Human immunodeficiency virus 1. In a few lines: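 Recombinant HIV-1 RT (4.5 pmol) preincubated with compound 10 min at 37 °C. Then reacted 10 min at 37 °C with [3H]-RNA/calf thymus DNA hybrid (20,000 cpm) in 50 mM Tris-HCl pH 8.0, 10 mM DTT, 6 mM MgCl2, 80 mM KCl. Stopped with cold TCA/pyrophosphate; released radioactivity taken by subtraction from undigested control.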

Series [9] has as its target T1, hERG (KCNH2) (Homo sapiens, UniProt Q12809). Briefly: in vitro. As to conditions: CHO-K1 cells expressing human ERG.
A short description of series [10]: Cytotoxicity against human MT4 cells assessed as reduction in cell viability by MTT assay. Type of series: cell-based. In a few lines:
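MT-4 cell viability was measured by MTT reduction, run in parallel with the antiviral assay using 5-fold serial compound dilutions. CC50 is the concentration reducing viability by 50%.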

The subject of series [11] is HepG2. The series is described as follows: Cytotoxicity against human HepG2 cells assessed as increase in intracellular free calcium level at 30 uM after 72 hrs by fluorescent image analysis relative to untreated control. Type of series: cell-based. As to conditions: hepg2, 72 h. In a few lines: as §2
Series [12] deals with T1, hERG (KCNH2). The series is described as follows: in vitro. As to conditions: CHO-K1 cells expressing human ERG. The source holds these as a separate data set.
In a further series the target is CYP3A4 (Homo sapiens, UniProt P08684). The series is described as follows: Inhibition of human recombinant CYP3A4 using BFC as substrate at 10 uM incubated for 30 mins by fluorimetry relative to control. Type of series: ADME. As to conditions: recombinant CYP3A4, probe BFC. The essentials:
as §1

The subject of series [13] is HepG2. Briefly: Cytotoxicity against human HepG2 cells assessed as increase in membrane permeability at 100 uM after 72 hrs by fluorescent image analysis relative to untreated control. The following applies: hepg2, 72 h. Type of series: cell-based.
In series [14] the test system is Human immunodeficiency virus 1. Briefly: Antiviral activity against HIV1 3B infected in human MT4 cells assessed as reduction in virus-induced cytopathic effect by MTT assay. The following applies: Human immunodeficiency virus 1, 3B. Type of series: functional, organism-based. In a few lines:
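MT-4 cells infected with 100-300 CCID50 of HIV-1 IIIB, in the presence of 5-fold serial dilutions of compound. Cytopathic effect read by MTT reduction to formazan, measured spectrophotometrically. EC50 is the concentration giving 50% protection against virus-induced CPE.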

The nature of series [15]: Cytotoxicity against human HepG2 cells assessed as reduction in cell number at 30 uM after 72 hrs by fluorescent image analysis relative to untreated control. Type of series: cell-based. As to conditions: read-out: INH. In a few lines:
as §2

For another series, the target named is T2, CYP1A2 (Homo sapiens, UniProt P05177).
T2 sequence (P05177 whole entry): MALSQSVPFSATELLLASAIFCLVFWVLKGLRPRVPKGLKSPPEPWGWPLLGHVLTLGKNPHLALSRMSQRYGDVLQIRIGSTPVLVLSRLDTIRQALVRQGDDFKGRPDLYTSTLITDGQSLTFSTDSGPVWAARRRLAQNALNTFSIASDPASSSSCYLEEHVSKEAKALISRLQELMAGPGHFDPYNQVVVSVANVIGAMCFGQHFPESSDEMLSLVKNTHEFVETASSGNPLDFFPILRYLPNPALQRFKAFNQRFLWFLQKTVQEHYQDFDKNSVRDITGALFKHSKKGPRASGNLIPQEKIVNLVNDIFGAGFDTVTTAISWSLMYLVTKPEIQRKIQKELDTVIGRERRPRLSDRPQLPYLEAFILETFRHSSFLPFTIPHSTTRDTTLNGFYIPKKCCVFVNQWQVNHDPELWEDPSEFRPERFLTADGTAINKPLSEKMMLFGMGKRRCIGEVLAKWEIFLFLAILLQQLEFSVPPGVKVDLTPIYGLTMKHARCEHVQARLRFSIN
The series is described as follows: Inhibition of human recombinant CYP1A2 using CEC as substrate at 10 uM incubated for 30 mins by fluorimetry relative to control. Type of series: ADME. The following applies: recombinant CYP1A2, probe CEC. The essentials:
as §1

The nature of series [16]: Cytotoxicity against human HepG2 cells assessed as reduction in nuclear size at 100 uM after 72 hrs by fluorescent image analysis relative to untreated control. Type of series: cell-based. The following applies: read-out: INH. In a few lines: as §2
Series [17] is described as follows: Therapeutic index, ratio of CC50 for human MT4 cells to EC50 for HIV1 3B infected in human MT4 cells. As to conditions: read-out: Ratio CC50/EC50. Type of series: cell-based. In a few lines:
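Ratio of CC50 to EC50. Both were determined in parallel by MTT in MT-4 cells, with the EC50 measured against HIV-1 IIIB cytopathic effect.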

T1 sequence (Q12809 whole entry): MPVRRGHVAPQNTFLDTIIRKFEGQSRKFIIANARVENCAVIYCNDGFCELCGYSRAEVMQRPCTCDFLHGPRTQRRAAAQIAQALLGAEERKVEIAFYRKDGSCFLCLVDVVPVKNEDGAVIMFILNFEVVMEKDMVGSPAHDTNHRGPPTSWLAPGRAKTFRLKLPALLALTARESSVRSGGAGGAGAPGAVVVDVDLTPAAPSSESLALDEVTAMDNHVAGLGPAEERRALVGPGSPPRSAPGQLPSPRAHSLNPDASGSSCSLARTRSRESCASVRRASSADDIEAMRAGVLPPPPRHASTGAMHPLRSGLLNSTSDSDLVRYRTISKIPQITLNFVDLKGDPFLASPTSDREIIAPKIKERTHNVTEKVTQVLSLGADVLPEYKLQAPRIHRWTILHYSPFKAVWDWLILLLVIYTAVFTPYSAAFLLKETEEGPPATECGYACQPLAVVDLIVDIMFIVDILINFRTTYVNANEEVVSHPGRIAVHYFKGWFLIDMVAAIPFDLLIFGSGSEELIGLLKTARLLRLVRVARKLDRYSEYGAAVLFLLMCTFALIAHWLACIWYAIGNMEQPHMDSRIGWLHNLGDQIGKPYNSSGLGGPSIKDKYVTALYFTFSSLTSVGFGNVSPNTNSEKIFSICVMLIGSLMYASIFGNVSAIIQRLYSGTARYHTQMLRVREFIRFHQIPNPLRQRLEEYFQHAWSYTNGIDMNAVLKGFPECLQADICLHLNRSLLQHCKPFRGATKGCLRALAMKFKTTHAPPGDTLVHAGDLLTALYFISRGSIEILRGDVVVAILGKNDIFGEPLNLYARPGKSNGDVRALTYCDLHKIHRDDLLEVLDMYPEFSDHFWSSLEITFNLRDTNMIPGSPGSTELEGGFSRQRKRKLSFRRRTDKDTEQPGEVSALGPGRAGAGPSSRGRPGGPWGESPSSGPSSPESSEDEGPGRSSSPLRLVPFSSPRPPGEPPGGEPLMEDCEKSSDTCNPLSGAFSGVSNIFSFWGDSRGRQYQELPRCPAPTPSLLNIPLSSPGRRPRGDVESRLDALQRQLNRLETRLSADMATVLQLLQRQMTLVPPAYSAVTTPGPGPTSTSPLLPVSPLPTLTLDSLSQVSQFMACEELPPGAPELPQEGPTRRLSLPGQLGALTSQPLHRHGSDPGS
CYP2C19, sequence (P33261 whole entry, canonical isoform): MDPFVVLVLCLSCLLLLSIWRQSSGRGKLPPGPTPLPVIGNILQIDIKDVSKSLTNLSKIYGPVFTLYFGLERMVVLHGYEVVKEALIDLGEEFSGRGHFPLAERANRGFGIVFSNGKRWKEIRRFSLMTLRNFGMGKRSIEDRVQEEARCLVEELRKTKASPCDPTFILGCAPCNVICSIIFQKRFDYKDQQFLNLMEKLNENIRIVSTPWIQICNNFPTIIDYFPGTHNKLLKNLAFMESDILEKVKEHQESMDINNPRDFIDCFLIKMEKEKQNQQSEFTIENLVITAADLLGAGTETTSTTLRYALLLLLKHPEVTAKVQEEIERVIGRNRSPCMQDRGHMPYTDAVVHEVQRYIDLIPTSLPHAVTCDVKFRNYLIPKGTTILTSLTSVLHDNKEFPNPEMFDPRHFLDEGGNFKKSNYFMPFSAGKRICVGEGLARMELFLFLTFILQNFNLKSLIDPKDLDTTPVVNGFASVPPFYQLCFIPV
CYP3A4, sequence (P08684 whole entry): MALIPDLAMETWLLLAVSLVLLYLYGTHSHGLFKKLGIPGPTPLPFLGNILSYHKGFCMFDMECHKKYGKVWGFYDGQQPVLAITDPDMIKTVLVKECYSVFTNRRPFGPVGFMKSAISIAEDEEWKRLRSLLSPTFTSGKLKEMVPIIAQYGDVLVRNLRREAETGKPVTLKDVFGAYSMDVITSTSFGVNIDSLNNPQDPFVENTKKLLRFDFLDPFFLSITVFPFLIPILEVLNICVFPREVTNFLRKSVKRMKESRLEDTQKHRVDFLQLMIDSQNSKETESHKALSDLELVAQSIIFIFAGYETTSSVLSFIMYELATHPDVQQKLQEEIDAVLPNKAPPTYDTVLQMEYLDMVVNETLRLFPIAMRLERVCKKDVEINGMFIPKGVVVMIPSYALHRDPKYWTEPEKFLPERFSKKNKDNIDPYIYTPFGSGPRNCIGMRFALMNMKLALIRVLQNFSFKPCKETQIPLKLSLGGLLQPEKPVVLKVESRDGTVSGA

Regarding `CCCCCCNC(=O)C1C(=O)N(O)C(=O)c2ccccc21` (stereo unspecified), the “Ratio EC50” value in [1] was determined as 1. The inhibition at 50 min, 10 µM on CYP2C19 amounted to 9.3%. Further, in series [2], the cytotoxicity at 72 h, 1 µM was 5.7%. The inhibition with MDCK-II was determined as 2%. The figures for the cytotoxicity at 72 h, 100 µM in series [3] and in [16] were 25.3% and 26.8%, respectively. Also, the fraction unbound at 4 h, 10 µM in series [4] worked out at 0.001. The Activity with HepG2 [5] was -1.5%; in the series with HepG2 [11], 5.8%; in the series with HepG2 [13], 23.6%. The Papp at 10 µM in series [6] is 24.6 ×10⁻⁶ cm/s. Also, the result in series [7] was Active. Further, the IC50 in series [8] was determined as 5.35 µM. The inhibition at 5 min, 1 µM against hERG (KCNH2) [9] turned out to be 12.2%. The CC50 in [10] was 57.7 µM. At hERG (KCNH2) [12], this compound yielded an inhibition at 5 min, 0.1 µM of 5.8%. Also, the inhibition at 0.5 h, 10 µM on CYP3A4 came out at 42%; at CYP1A2, 12.7%. Also, in series [14], the EC50 came to 2.7 µM. For the same compound, the cytotoxicity at 72 h, 30 µM in [15] came to 4.9%. Further, in [17], the selectivity ratio was 21.2.
